Variants at the floor of the assay were thinned out.

To fix the notation:
B1: tRNA (parent)
chain: GUUCCGUUGGCGUAAUGGUAACGCGUCUCCCUCCUAAGGAGAAGACUGCGGGUUCGAGUCCCGUACGGAACG

The variants in this series derive from B1. Kind of series: yeast fitness relative to wild type (ratio to wild type); higher = fitter; tRNA-Arg(CCU), competitive growth, 37 C, YPD. In short, it runs like this:
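Variants of the tRNA-Arg(CCU) gene were chemically synthesised with a 3% per-site mutation rate across 69 sites and placed at the native genomic locus in Saccharomyces cerevisiae. Six parallel replicates of the pooled strains were competed in YPD at 37°C for 24 hours, and gene amplicons from the start and end populations were read by 100-nucleotide paired-end sequencing. Darwinian fitness relative to wild type was derived from changes in genotype frequencies. Genotypes required ≥ 100 starting reads, and estimates < 0.5 were set to 0.5.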
As to A15C U28C C61G, the yeast fitness is no more than 0.5.

For A15C C46U C61U G67A, the yeast fitness is no more than 0.5.

Regarding A15C C29G G44C A45U U47A A70C, the yeast fitness is no more than 0.5.

On to A15G A45U G48A G56A, for which the yeast fitness was determined as 0.717.

With A15C C49U U54C C55G, the yeast fitness was 0.64.

Regarding A15C A45C G48A, the yeast fitness stood at 0.638.

As for A15C C27U A40G G52A A57U, the yeast fitness amounted to 0.692.

Regarding A15G A36G A43G A57U, the yeast fitness is no more than 0.5.

In the case of A15G A45U A70G, the yeast fitness was 0.617.

As for A15C G18A U19G, the yeast fitness is no more than 0.5.

Turning to A15C C46A G56C A70G, the yeast fitness is no more than 0.5.

Regarding A15C G58A C61A, the yeast fitness was no more than 0.5.

On to A15C C31A, for which the yeast fitness is 0.561.

Turning to A15C C31U, the yeast fitness came to 0.742.

A15C C24G A40U G44A: the yeast fitness is no more than 0.5.

As to A15C C29A U54A, the yeast fitness is no more than 0.5.

For A15C C31G C55A, the yeast fitness amounted to 0.608.

On to A15G A20G A40C C46U C49A A57U A65C C66G, for which the yeast fitness is no more than 0.5.

As for A15C U26A, the yeast fitness was determined as 0.523.

A15C G18C U26C C29A C34G: the yeast fitness was found to be 0.616.

Regarding A15C G48C, the yeast fitness is 0.69.

Turning to A15C A40U G63A A65G G67A, the yeast fitness is no more than 0.5.

A15G A40U G48C C60G: the yeast fitness was no more than 0.5.

With A15C C24U G44A C55G, the yeast fitness was no more than 0.5.

On to A15C A21U A69U, for which the yeast fitness is no more than 0.5.

On to A15G A21U, for which the yeast fitness was determined as 0.989.

As for A15C C30A A42C G56A C60G, the yeast fitness was no more than 0.5.

Turning to A15C G17A A65G, the yeast fitness is 0.576.

Take A15C C27G C49G: the yeast fitness came to 0.551.

With A15C U16C A20C U54C A57G, the yeast fitness was no more than 0.5.

As to A15C U35C, the yeast fitness turned out to be 0.578.

A15C G17A C55G: the yeast fitness was no more than 0.5.

For the variant A15C A36U A57U G67A, the yeast fitness was no more than 0.5.

A15C U16C C31G A69U: the yeast fitness is no more than 0.5.

As for A15G A20G C49A C62U, the yeast fitness is 0.567.

For the variant A15C C46U C49U G50A, the yeast fitness was no more than 0.5.

In the case of A15C G18C A40U, the yeast fitness is no more than 0.5.

On to A15C G41C A45C C62U, for which the yeast fitness is no more than 0.5.

Take A15C A69C: the yeast fitness is 0.672.

On to A15C A69U, for which the yeast fitness was found to be 0.892.

Take A15C C34U C55A: the yeast fitness is no more than 0.5.

With A15C A37G, the yeast fitness is 0.614.

Regarding A15C A37C, the yeast fitness is 0.639.

For A15C C27G C61G, the yeast fitness worked out at 0.781.

A15G A45U C49U C60G: the yeast fitness was no more than 0.5.

For the variant A15C C27U G58C, the yeast fitness came to 0.599.

As to A15C C27G G39C U47A A69U, the yeast fitness is no more than 0.5.

Regarding A15G A20G A40U, the yeast fitness was found to be 0.808.

As to A15G A37U C55U, the yeast fitness is 0.556.

Regarding A15C G38A, the yeast fitness turned out to be 0.581.

As to A15G A45C C61U, the yeast fitness came out at 0.574.

For A15C G51C, the yeast fitness worked out at 0.504.

Turning to A15C A37C A42U, the yeast fitness is no more than 0.5.

For the variant A15C A70G, the yeast fitness came to 0.795.

Take A15C A70U: the yeast fitness was found to be 0.872.

For A15C U35G G56C, the yeast fitness was no more than 0.5.

As for A15C G48C C66U G67C, the yeast fitness is no more than 0.5.

In the case of A15C G41C C46A, the yeast fitness is no more than 0.5.

Regarding A15G A37G C66U G67A, the yeast fitness is no more than 0.5.

As to A15C U26G U28C U32C A37G G41A C49G, the yeast fitness is no more than 0.5.

A15C G41C U59G A70G: the yeast fitness is no more than 0.5.

In the case of A15C U16G A21C C24A U32A A45C, the yeast fitness was no more than 0.5.

Take A15C G52A A70U: the yeast fitness is no more than 0.5.

Regarding A15G A36C G50C, the yeast fitness was no more than 0.5.

A15C G44A A57C: the yeast fitness is no more than 0.5.

For the variant A15C C33G, the yeast fitness amounted to 0.505.

For A15C C33U, the yeast fitness turned out to be 0.572.

Turning to A15C C34G, the yeast fitness is 0.59.

In the case of A15C C31G C49U U64C G67A, the yeast fitness is no more than 0.5.

In the case of A15C A45U C66A, the yeast fitness was no more than 0.5.

Consider A15G A36U C61U, for which the yeast fitness is no more than 0.5.

Consider A15C G25C, for which the yeast fitness came out at 0.709.

Regarding A15C G23A C24G C46G C55G, the yeast fitness was no more than 0.5.

With A15C C30A A69C, the yeast fitness was no more than 0.5.

Turning to A15C A65U G67U, the yeast fitness is no more than 0.5.

A15C G50C U53A C66A: the yeast fitness is no more than 0.5.

A15C G48C G68U: the yeast fitness was 0.548.

Take A15C G17A U35A: the yeast fitness was no more than 0.5.

Regarding A15C G17C A45U, the yeast fitness was no more than 0.5.

Take A15G A42C G50A U59C A65C: the yeast fitness is no more than 0.5.

Regarding A15C G39A C60G A70G, the yeast fitness is no more than 0.5.

Regarding A15G A42C C49A C62U A69C, the yeast fitness was no more than 0.5.

As for A15C C33A C34U A36C, the yeast fitness was 0.604.

On to A15C A37C C60U G67A, for which the yeast fitness was no more than 0.5.

Take A15C U16A G56C A57C C60U: the yeast fitness was no more than 0.5.

Turning to A15G A43G U53G G63A, the yeast fitness is no more than 0.5.

Consider A15G A45G, for which the yeast fitness is 0.853.

As to A15G A45C, the yeast fitness came to 0.796.

For A15G A21U U26C, the yeast fitness was found to be 0.535.

With A15G A20C A21C G23A G52U, the yeast fitness is no more than 0.5.

As for A15C C24G A45G G52A C60A, the yeast fitness is no more than 0.5.

A15C G41C A45C: the yeast fitness is no more than 0.5.

Turning to A15C C22G U32C G41A, the yeast fitness is no more than 0.5.

Regarding A15G A45U C61G, the yeast fitness came out at 0.6.

On to A15C U28C A43U, for which the yeast fitness is no more than 0.5.

For the variant A15C U19A C24G G63A, the yeast fitness was no more than 0.5.

As for A15G A43C G67U A70U, the yeast fitness was no more than 0.5.

Take A15C G41C C49U G68C: the yeast fitness is no more than 0.5.

As for A15C C46U C60U, the yeast fitness was found to be 0.58.

Consider A15C U16A A21G U26A C30U C61A, for which the yeast fitness came out at 0.692.

A15C C60U A69G: the yeast fitness was no more than 0.5.

Turning to A15C U47G G52A G68A, the yeast fitness is no more than 0.5.

Take A15G A20U G63A: the yeast fitness came to 0.603.

Take A15C C31G C33G C55U C61U: the yeast fitness came to 0.504.

Regarding A15C A36G C49U, the yeast fitness amounted to 0.533.

In the case of A15C G18A U35C, the yeast fitness is no more than 0.5.

In the case of A15G A43U, the yeast fitness was 0.925.

Turning to A15G A43C, the yeast fitness stood at 0.847.

Consider A15C G17A G38C U59C, for which the yeast fitness is 0.569.

Regarding A15C C34U A36G C55A, the yeast fitness is no more than 0.5.

For A15C U28G C30G A40C A42U, the yeast fitness is no more than 0.5.

A15C U26A C31G U32A: the yeast fitness is no more than 0.5.

With A15C G17A, the yeast fitness was 0.707.

A15C A42G G67C: the yeast fitness is no more than 0.5.

Consider A15C A42G G67U, for which the yeast fitness turned out to be 0.522.

For A15C C30G, the yeast fitness turned out to be 0.541.

For the variant A15C C30U, the yeast fitness stood at 0.572.

In the case of A15C C33U C61G, the yeast fitness was no more than 0.5.

Turning to A15C G44A G67A, the yeast fitness is no more than 0.5.

Regarding A15C A43U, the yeast fitness worked out at 0.653.

Consider A15C A43G, for which the yeast fitness is 0.689.

Turning to A15C C24G A45G, the yeast fitness is no more than 0.5.

With A15G A21U A45G C62G, the yeast fitness amounted to 0.506.

Take A15C C22G C33U U59G C62G: the yeast fitness stood at 0.981.

Turning to A15G A37G A70C, the yeast fitness came to 0.664.

For A15C G52A C66U, the yeast fitness was no more than 0.5.

For the variant A15C C30G C66G A69U, the yeast fitness is no more than 0.5.

In the case of A15C A37C G41C C66A, the yeast fitness was 0.589.

Turning to A15C G25A C61U, the yeast fitness came out at 0.664.

In the case of A15G A20U A45U, the yeast fitness was no more than 0.5.

For the variant A15C C55G A57C, the yeast fitness is no more than 0.5.

Turning to A15C C24U A42C, the yeast fitness was 0.62.

Turning to A15C G25A A42U A65C G67U, the yeast fitness is no more than 0.5.

With A15C G48C C66A, the yeast fitness is no more than 0.5.

On to A15C G58A G68A A70C, for which the yeast fitness was no more than 0.5.

On to A15G A20U C33A A36C A42U C55G C60A A69G, for which the yeast fitness is 0.594.

Take A15C U35C A37U C66U: the yeast fitness was no more than 0.5.

Regarding A15C C33G C60U C62U, the yeast fitness was no more than 0.5.

A15C U19A A70C: the yeast fitness was no more than 0.5.

For the variant A15C U59C, the yeast fitness is 0.741.

For the variant A15C C29G A40U G52A, the yeast fitness was no more than 0.5.

With A15C C22G A43C G50A, the yeast fitness was found to be 0.556.

In the case of A15C C24G, the yeast fitness worked out at 0.557.

As for A15C G18C A42C G51C A65C, the yeast fitness was no more than 0.5.

Take A15G A20U: the yeast fitness was 1.06.

On to A15G A20C, for which the yeast fitness came out at 0.779.

On to A15G A20G, for which the yeast fitness amounted to 1.04.

Consider A15C A42C G48A G50C, for which the yeast fitness was found to be 0.587.

On to A15C G23C G41A, for which the yeast fitness was no more than 0.5.

For A15C G68A, the yeast fitness was determined as 0.76.

For the variant A15G A20U C29G A43G A70U, the yeast fitness was no more than 0.5.

Regarding A15C U28C G48C G50U, the yeast fitness was no more than 0.5.

A15C C24G A45G C55U: the yeast fitness is no more than 0.5.

On to A15C U19C A21G C34U U53C, for which the yeast fitness was no more than 0.5.

For A15C A42C C55G, the yeast fitness worked out at 0.547.

With A15C C49A G68C, the yeast fitness is no more than 0.5.

For A15C A57U C62G, the yeast fitness was no more than 0.5.

As to A15C C34G C49G U54C C66G G68C, the yeast fitness was no more than 0.5.

As to A15C A45G U53C, the yeast fitness was no more than 0.5.

As for A15G A20U C22U G38C, the yeast fitness was no more than 0.5.

As for A15G A36U C55A A57C, the yeast fitness came out at 0.579.

Turning to A15C C46G G50C C61A, the yeast fitness stood at 0.636.

Regarding A15C U26A G50C, the yeast fitness is no more than 0.5.

A15C U16C A65G: the yeast fitness is no more than 0.5.

Consider A15C C31G U32A C33U C34G, for which the yeast fitness was no more than 0.5.

In the case of A15C A36C G39C, the yeast fitness was no more than 0.5.

As to A15C C22A C31A G38C, the yeast fitness was no more than 0.5.
